Converted amounts (≈) assume the structure as drawn.
System: HeLa
Experiment: Cytostatic activity against human HeLa cells after 72 hrs by FCR-based colorimetric method
Type: functional
Conditions: read-out: ED50 (the source's name)
Summary of the method: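 HeLa cells seeded at 10⁵ cells/mL in Minimal Eagle's medium with 10% fetal calf serum in Leighton tubes at 37 °C; after 2-3 h attachment, compound added as suspension in sterile saline with 0.05% (v/v) Tween 80 (10% of final volume). Incubated 72 h at 37 °C; growth estimated from cell protein by Oyama-Eagle colorimetric method; 6-mercaptopurine positive control.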

SMILES	EC50 [µg/mL]
Br.NCc1cc(C(N)=O)n([C@@H]2O[C@H](CO)[C@@H](O)[C@H]2O)n1	> 100
CC(=O)O[C@@H]1[C@H](OC(C)=O)[C@H](OC(C)=O)CO[C@H]1n1nc(CBr)cc1C(N)=O	3 (≈ 6.49 µM)
CCOC(=O)c1cc(CN(CCCl)CCCl)nn1[C@@H]1OC[C@@H](OC(C)=O)[C@@H](OC(C)=O)[C@H]1OC(C)=O	> 100
CC(=O)OC[C@H]1O[C@@H](n2nc(CN(CCCl)CCCl)cc2C(N)=O)[C@H](OC(C)=O)[C@@H](OC(C)=O)[C@@H]1OC(C)=O	> 100
Br.NCc1cc(C(N)=O)n([C@@H]2O[C@H](CO)[C@@H](O)[C@H](O)[C@H]2O)n1	> 100
Sc1ncnc2nc[nH]c12 [MERCAPTOPURINE ANHYDROUS]	0.1 (≈ 0.657 µM)
CCOC(=O)c1cc(CN(CCCl)CCCl)nn1[C@@H]1O[C@H](COC(C)=O)[C@@H](OC(C)=O)[C@H]1OC(C)=O	> 100
CC(=O)OC[C@H]1O[C@@H](n2nc(CN(CCCl)CCCl)cc2C(N)=O)[C@H](OC(C)=O)[C@@H]1OC(C)=O	35 (≈ 66.9 µM)
CC(=O)O[C@@H]1[C@H](OC(C)=O)[C@H](OC(C)=O)CO[C@H]1n1nc(CN(CCCl)CCCl)cc1C(N)=O	50 (≈ 95.5 µM)
Br.NCc1cc(C(N)=O)n([C@@H]2OC[C@@H](O)[C@@H](O)[C@H]2O)n1	> 100
CCOC(=O)c1cc(CN(CCCl)CCCl)nn1[C@@H]1O[C@H](COC(C)=O)[C@@H](OC(C)=O)[C@H](OC(C)=O)[C@H]1OC(C)=O	> 100

Now from value to compound:

EC50 [µg/mL]	SMILES
2 (≈ 4.33 µM)	CC(=O)OC[C@H]1O[C@@H](n2nc(C(N)=O)cc2CBr)[C@H](OC(C)=O)[C@@H]1OC(C)=O
2.5 (≈ 5.09 µM)	CCOC(=O)c1cc(CBr)nn1[C@@H]1O[C@H](COC(C)=O)[C@@H](OC(C)=O)[C@H]1OC(C)=O
4 (≈ 7.49 µM)	CC(=O)OC[C@H]1O[C@@H](n2nc(CBr)cc2C(N)=O)[C@H](OC(C)=O)[C@@H](OC(C)=O)[C@@H]1OC(C)=O
2 (≈ 4.07 µM)	CCOC(=O)c1cc(CBr)nn1[C@@H]1OC[C@@H](OC(C)=O)[C@@H](OC(C)=O)[C@H]1OC(C)=O
6 (≈ 10.7 µM)	CCOC(=O)c1cc(CBr)n([C@@H]2O[C@H](COC(C)=O)[C@@H](OC(C)=O)[C@H](OC(C)=O)[C@H]2OC(C)=O)n1
2 (≈ 4.33 µM)	CC(=O)OC[C@H]1O[C@@H](n2nc(CBr)cc2C(N)=O)[C@H](OC(C)=O)[C@@H]1OC(C)=O
5 (≈ 8.88 µM)	CCOC(=O)c1cc(CBr)nn1[C@H]1O[C@H](COC(C)=O)[C@@H](OC(C)=O)[C@H](OC(C)=O)[C@H]1OC(C)=O
5 (≈ 8.88 µM)	CCOC(=O)c1cc(CBr)nn1[C@@H]1O[C@H](COC(C)=O)[C@@H](OC(C)=O)[C@H](OC(C)=O)[C@H]1OC(C)=O

From ChEMBL document CHEMBL3228043, “Alkylating nucleosides. 2. Synthesis and cytostatic activity of bromomethylpyrazole and pyrazole nitrogen mustard nucleosides” (1979)
